High-throughput results from PubChem BioAssay.
Many of the other results were omitted from the sample, so hits are more common in it than they were.
Insulin prom act: TRM-6 insulin promoter activation. TRM-6 cells (human fetal islet line), insulin promoter eGFP reporter, imaging; plate-scaled: unstimulated 0, stimulated control 100. activation, % at 2 µM. 0.81% of 130,000 active. AID 1296;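 active = activation at 2 µM above a set limit, confirmed on inspection of the cell images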;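 note: share of cells whose green reporter signal exceeds an intensity cutoff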
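test system = TRM-6 insulin promoter–eGFP reporter cells | benchmarks = stimulated versus unstimulated wells as plate controls | read-out basis = percent cells above green-intensity threshold, converted to percent activation versus plate controls | detection = fixed-cell fluorescence microscopy, eGFP plus Hoechst | incubation = tamoxifen pre-incubation 15 h overnight, then compound exposure 48 h at 37 °C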
Numbers without * were called inactive.

SMILES | Insulin prom act
COc1ccc(NC2CC(=O)N(c3cccc(C)c3)C2=O)cc1 (centres undefined) | 600*
CC(c1n[nH]c(=S)n1-c1ccc(F)cc1)N1CCCCC1 (centres undefined) | 2
COCC(C)NC(=O)NC(=O)c1ccc(Cl)cc1 (centres undefined) | 77*
O=C1N/C(=C/c2ccc(N3CCOCC3)cc2)C(=O)N1Cc1ccc(F)cc1 | -8
Cc1ccccc1NS(=O)(=O)c1cc(C(N)=O)ccc1C | 59
Cc1ccc(-n2c(SCC(=O)N3CCOCC3)nnc2-c2cccnc2)cc1 | 3
Cc1ccc(-c2nnc(C)c(N3CCOCC3)n2)cc1 | -6
CC(C)(CCl)C(=O)Nc1ccc(C(F)(F)F)cc1 | -85
O=C(c1ccc2ccccc2n1)N1CCN(c2ccccc2O)CC1 | 3
O=c1c2ccccc2nnn1CSc1nc2ccccc2c(=O)n1CCCO | 9
CC(C)C[C@@H]1NC(=O)[C@H](Cc2ccc(O)cc2)NC(=O)c2cc([N+](=O)[O-])cc(I)c2NCCC[C@@H](C(N)=O)NC1=O | 5
Cn1c(CCc2ccccc2)nnc1SCC(=O)N1CCOCC1 | 322
CSc1nnc(C)c(=O)n1COC(=O)COc1ccc(Cl)cc1Cl | 8
CN(C(=O)COC(=O)c1ccccc1SCC(=O)NC1CCCCCCC1)C1CCS(=O)(=O)C1 (centres undefined) | -6
O=C(NC(=S)NCc1ccccc1)c1cccnc1 | -7
Cc1ccc(S(=O)(=O)NC(=O)c2ccc(-c3ccc(-c4ccccc4)cc3)o2)c(C)c1 | -67
COc1ccc2c(COC(=O)CNC(=O)C34CC5CC(CC(C5)C3)C4)cc(=O)oc2c1 | 3
CCN=C(NC#N)SCc1c(F)cccc1Cl | 167
C/C(=N\NC(=O)COc1ccc(C(C)(C)C)cc1)c1ccc(N2CCOCC2)cc1 | 0
Cc1cc2c(cc1C)NC(CC(=O)NCc1ccccc1)C(=O)N2 (centres undefined) | 106
CCc1ccc(NC(=O)C(C)OC(=O)CCC(=O)c2cccs2)cc1 (centres undefined) | -3
N#Cc1sc2nc3c(cc2c1N)CCCC3 | -64
Cc1ccc(S(=O)(=O)N2CCC(C(=O)NCc3ccccc3Cl)CC2)cc1 | 91*
c1ccc(Oc2cc(-n3cccn3)ncn2)cc1 | 9
O=C(CCSCCC(=O)NCCN1CCOCC1)NCCN1CCOCC1 | -7
SMILES | Insulin prom act
CC1CCc2c(nc3ncnn3c2NCCN(C)C)C1 (centres undefined) | 0
Cc1nc(CC(C)C)cc(C(=O)N2CCCC(CNS(=O)(=O)c3cccs3)C2)n1 (centres undefined) | 421*
CC(O)C1CCC2C3CC[C@H]4CC(O)CCC4(C)C3CC3(OCCO3)C12C (some centres undefined) | -8
Cc1cccc(OCC(=O)N/N=C/c2cc([N+](=O)[O-])ccc2N2CCOCC2)c1 | 0
N#C/C(=C\C1=C(N2CCOCC2)C(=C/c2cccc([N+](=O)[O-])c2)/CC1)C(=O)Nc1ccccc1F | 614*
O=C(COC(=O)COc1ccccc1)NCc1ccccc1 | 0
O=C(Nc1c(Cl)ccc2nsnc12)c1cccnc1 | -5
CSc1ccccc1NC(=O)c1ccc(CN2CCOCC2)cc1 | 276*
COC(=O)c1cccc(NC(=O)CCSc2ccc(Cl)cc2)c1C | 3
CC(=O)Nc1ccc(C(=O)OCC(=O)Nc2ccccc2F)cc1 | 0
CCn1c(=O)cc(OCC(=O)NCc2ccc(C)o2)c2ccccc21 | 100*
O=C(NCCCn1ccnc1)c1ccc(Br)o1 | 6
O=C(COCc1nc2ccccc2c(=O)[nH]1)NCC1CCCCC1 | 486*
